Assays:
[1] = target: T1, Cytochrome P450 11B2, mitochondrial (Homo sapiens, UniProt P19099); assay: Inhibition of human CYP11B2 expressed in hamster V79 MZh cells assessed as conversion of [4-14C]-11-deoxycorticosterone substrate by HPTLC assay; assay type: cell-based
T1 sequence (P19099 whole entry): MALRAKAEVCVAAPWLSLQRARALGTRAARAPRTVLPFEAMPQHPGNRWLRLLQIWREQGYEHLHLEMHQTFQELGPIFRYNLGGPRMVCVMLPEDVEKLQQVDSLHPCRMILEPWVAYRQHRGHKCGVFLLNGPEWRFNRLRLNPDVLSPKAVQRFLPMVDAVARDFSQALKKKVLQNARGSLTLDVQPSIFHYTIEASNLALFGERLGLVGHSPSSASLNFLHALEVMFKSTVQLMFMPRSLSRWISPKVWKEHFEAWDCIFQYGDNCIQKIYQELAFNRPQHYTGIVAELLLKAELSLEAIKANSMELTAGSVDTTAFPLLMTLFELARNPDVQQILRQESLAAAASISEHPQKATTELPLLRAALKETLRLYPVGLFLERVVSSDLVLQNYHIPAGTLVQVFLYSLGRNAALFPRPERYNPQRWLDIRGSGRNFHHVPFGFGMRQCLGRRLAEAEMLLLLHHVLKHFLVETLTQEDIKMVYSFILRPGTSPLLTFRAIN
In short: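 Hamster V79 MZh fibroblasts expressing human CYP11B2 incubated with [4-14C]-11-deoxycorticosterone (100 nM) and inhibitor at ≥3 concentrations; reaction stopped with ethyl acetate, steroids extracted after shaking and centrifugation (10000g, 2 min). Substrate conversion read by HPTLC with phosphoimaging.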

[2] = target: T1, Cytochrome P450 11B2, mitochondrial; assay: Inhibition of human CYP11B2 expressed in hamster V79 MZh cells assessed as conversion of [4-14C]-11-deoxycorticosterone substrate at 500 nM by HPTLC assay; assay type: cell-based; conditions: V79MZh
In short: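 V79 MZh cells expressing human CYP11B2 given [4-14C]-11-deoxycorticosterone, 100 nM, with inhibitor at a single 500 nM concentration. Ethyl acetate extraction, then HPTLC/phosphoimager readout of conversion. Percent inhibition is the mean of at least three experiments.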

[3] = target: T2, Cytochrome P450 11B1, mitochondrial (Homo sapiens, UniProt P15538); assay: Inhibition of human CYP11B1 expressed in hamster V79 MZh cells assessed as conversion of [4-14C]-11-deoxycorticosterone substrate by HPTLC assay; assay type: cell-based
T2 sequence (P15538 whole entry): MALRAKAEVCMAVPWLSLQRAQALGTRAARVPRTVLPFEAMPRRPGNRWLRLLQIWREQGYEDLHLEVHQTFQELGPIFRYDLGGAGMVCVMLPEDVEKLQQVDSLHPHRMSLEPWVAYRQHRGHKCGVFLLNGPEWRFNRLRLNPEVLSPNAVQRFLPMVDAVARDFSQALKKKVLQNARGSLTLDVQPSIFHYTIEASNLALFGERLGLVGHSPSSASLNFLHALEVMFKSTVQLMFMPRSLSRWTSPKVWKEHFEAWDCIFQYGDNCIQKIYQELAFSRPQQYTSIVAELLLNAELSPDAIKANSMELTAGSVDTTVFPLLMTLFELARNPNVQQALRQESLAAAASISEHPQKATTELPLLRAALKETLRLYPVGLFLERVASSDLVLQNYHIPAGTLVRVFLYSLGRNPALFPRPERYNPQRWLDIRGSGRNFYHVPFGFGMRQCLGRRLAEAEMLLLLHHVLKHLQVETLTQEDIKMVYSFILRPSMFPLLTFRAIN
In short: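 V79 MZh hamster fibroblasts stably expressing human CYP11B1 or CYP11B2 incubated with [4-14C]-11-deoxycorticosterone, 100 nM, plus inhibitor at ≥3 concentrations. Reaction stopped with ethyl acetate, steroids extracted into the organic phase, and substrate conversion quantified by HPTLC with phosphoimaging. IC50 is the mean of at least three experiments.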

CYP17 = target: T3, CYP17 (Homo sapiens, UniProt P05093); assay: Inhibition of human CYP17 expressed in Escherichia coli using progesterone substrate at 2 uM; conditions: recombinant human CYP17 expressed in Escherichia coli, probe progesterone
T3 sequence (P05093 whole entry): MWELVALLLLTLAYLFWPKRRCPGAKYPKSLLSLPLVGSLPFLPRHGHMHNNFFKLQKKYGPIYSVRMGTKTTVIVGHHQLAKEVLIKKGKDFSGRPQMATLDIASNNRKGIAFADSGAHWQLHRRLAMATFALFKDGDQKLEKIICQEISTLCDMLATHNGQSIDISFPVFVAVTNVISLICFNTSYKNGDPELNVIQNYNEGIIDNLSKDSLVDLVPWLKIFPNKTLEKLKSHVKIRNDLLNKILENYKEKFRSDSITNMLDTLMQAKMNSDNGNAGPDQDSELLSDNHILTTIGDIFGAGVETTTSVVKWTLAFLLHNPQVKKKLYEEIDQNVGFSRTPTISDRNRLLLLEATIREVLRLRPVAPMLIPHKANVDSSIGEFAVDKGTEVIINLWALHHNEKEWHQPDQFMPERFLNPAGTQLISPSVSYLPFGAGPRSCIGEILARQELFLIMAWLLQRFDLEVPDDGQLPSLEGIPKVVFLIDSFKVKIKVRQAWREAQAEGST
In short: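 50000g sediment of E. coli homogenate recombinantly expressing human CYP17. Progesterone substrate at 25 μM, inhibitor tested at 2 μM.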

Homo sapiens = species on record: Homo sapiens; assay: Selectivity ratio of IC50 for human CYP11B1 to IC50 for human CYP11B2
In short: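 Ratio of IC50 values from V79 MZh cell assays for human CYP11B1 and CYP11B2, IC50 CYP11B1/IC50 CYP11B2. Both assays used [4-14C]-11-deoxycorticosterone, 100 nM, inhibitor at ≥3 concentrations and HPTLC/phosphoimager readout of conversion.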

Row | SMILES | IC50 [1] [nM] | inhibition at 0.5 µM [2] [%] | IC50 [3] [nM] | inhibition at 2 µM (CYP17) [%] | Ratio IC50 (Homo sapiens)
1 | O=C1CCc2cc(-c3cncc(-c4cccc(O)c4)c3)cc3c2N1CC3 | 1.2 | 92 | 44 | – | –
2 | O=C1CCc2cc(-c3cncnc3)cc3c2N1CC3 | 56 | 81 | 28500 | 5 | –
3 | O=C1CCc2cc(-c3cncc(-c4cccc(C(F)(F)F)c4)c3)cc3c2N1CC3 | 33 | 80 | 4650 | – | –
4 | COc1ccccc1-c1cncc(-c2cc3c4c(c2)CCN4C(=O)CC3)c1 | 2.4 | 86 | 128 | – | –
5 | COc1cccc(-c2cncc(-c3cc4c5c(c3)CCN5C(=O)CC4)c2)c1 | 4.6 | 86 | 1370 | < 5 | 299
6 | CC1(C)CC(=O)N2CCc3cc(-c4cccnc4)cc1c32 | – | 48 | – | – | –
7 | O=C1CCc2cc(-n3ccnc3)cc3c2N1CC3 | 89 | 87 | 2080 | – | –
8 | CCOc1cncc(-c2cc3c4c(c2)CCN4C(=O)CC3)c1 | 1 | 92 | 158 | – | 158
9 | O=C1CCc2cc(-c3cncc(-c4cc(F)ccc4F)c3)cc3c2N1CC3 | 3.6 | 80 | 183 | – | –
10 | O=C1CCc2cc(-c3cncc(-c4ccccc4)c3)cc3c2N1CC3 | 1.3 | 97 | 58 | – | 45
11 | O=C1CCc2cc(-c3cncc(-c4ccc(F)cc4)c3)cc3c2N1CC3 | 0.9 | 96 | 40 | – | –
12 | O=C1CCc2cc(-c3cncc(-c4ccccc4F)c3)cc3c2N1CC3 | 0.7 | 92 | 43 | – | 61
13 | O=C1CCc2cc(-c3cncc4ccccc34)cc3c2N1CC3 | 0.2 | 98 | 13 | 6 | –
